Laboratory results from ChEMBL document CHEMBL1148351, “Probing the pharmacophore for allosteric ligands of muscarinic M2 receptors: SAR and QSAR studies in a series of bisquaternary salts of caracurine V and related ring systems” (J Med Chem, 2004).
Activity calls are given as the source filed them. The rule behind the calls is not given here.

Assays:
[1] = target: T1, Muscarinic acetylcholine receptor M2 (Sus scrofa) (UniProt P06199); experiment: Concentration for half maximal inhibition of [3H]NMS dissociation from muscarinic acetylcholine receptor M2 in porcine heart ventricles
T1 sequence (whole entry): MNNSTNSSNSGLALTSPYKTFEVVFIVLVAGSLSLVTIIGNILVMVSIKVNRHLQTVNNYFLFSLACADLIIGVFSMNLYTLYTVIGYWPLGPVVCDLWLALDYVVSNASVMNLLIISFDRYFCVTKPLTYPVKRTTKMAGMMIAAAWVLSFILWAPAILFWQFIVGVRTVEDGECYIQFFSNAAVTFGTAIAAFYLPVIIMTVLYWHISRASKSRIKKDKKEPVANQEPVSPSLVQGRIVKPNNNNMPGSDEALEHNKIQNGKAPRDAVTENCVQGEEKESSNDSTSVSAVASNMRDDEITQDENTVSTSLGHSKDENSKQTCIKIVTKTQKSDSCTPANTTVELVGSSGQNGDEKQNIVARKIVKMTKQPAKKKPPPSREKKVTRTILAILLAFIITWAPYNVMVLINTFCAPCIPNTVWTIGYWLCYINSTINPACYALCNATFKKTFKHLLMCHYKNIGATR
Method in brief: (§1)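 Porcine cardiac homogenates, 0.2 nM [3H]NMS in 4 mM Na2HPO4/1 mM KH2PO4 pH 7.4, 23 °C; preincubated 30 min, then dissociation started with 1 μM atropine with or without modulator. Specific binding sampled over 120 min (complete) or at t=0 and 10 min (two-point). Apparent k-1 expressed as % control; four-parameter logistic fit gives EC0.5,diss. Two to four experiments; nonspecific defined by 10^-6 M atropine; filtration, scintillation counting.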

[2] = target: T1, Muscarinic acetylcholine receptor M2 (Sus scrofa); experiment: Equilibrium binding to muscarinic acetylcholine receptor M2 using [3H]NMS in porcine heart ventricles
[3] = target: T1, Muscarinic acetylcholine receptor M2 (Sus scrofa); experiment: Effective concentration for half maximal inhibition of [3H]NMS dissociation from Muscarinic acetylcholine receptor M2 in porcine heart ventricles; Non-active; method in brief: as §1

Compound: O=[N+]([O-])c1ccc(C[N+]23CC[C@@]45c6ccccc6N6[C@@H]7OCC=C8C[N+]9(Cc%10ccc([N+](=O)[O-])cc%10)CC[C@]%10%11c%12ccccc%12N([C@@H]%12OCC=C(C2)[C@H](C[C@@H]43)C%12[C@H]65)[C@H]%10[C@H]7[C@H]8C[C@@H]%119)cc1 (stereo partly drawn)
- pEC0.5 [1]: 6.47
- [3H]NMS equilibrium binding (%) [2]: 99.8%

Compound: C1=C2C[N@+]3(Cc4ccccc4)CCC45c6ccccc6N6C7OCC=C8C[N@+]9(Cc%10ccccc%10)CCC%10%11c%12ccccc%12N(C(OC1)C(C2CC43)C65)C%10C7C8CC%119 (stereo partly drawn)
- pEC0.5 [1]: 7.12
- [3H]NMS equilibrium binding (%) [2]: 86.4%

Compound: [O-][N+]12CC[C@@]34c5ccccc5N5[C@@H]6OCC=C7C[N+]8([O-])CC[C@]9%10c%11ccccc%11N([C@@H]%11OCC=C(C1)[C@H](C[C@@H]32)C%11[C@H]54)[C@H]9[C@H]6[C@H]7C[C@@H]%108 (stereo partly drawn)
- pEC0.5 [3]: inactive

Compound: COc1ccc(C[N+]23CC[C@@]45c6ccccc6N6[C@@H]7OCC=C8C[N+]9(Cc%10ccc(OC)c(OC)c%10)CC[C@]%10%11c%12ccccc%12N([C@@H]%12OCC=C(C2)[C@H](C[C@@H]43)C%12[C@H]65)[C@H]%10[C@H]7[C@H]8C[C@@H]%119)cc1OC (stereo partly drawn)
- pEC0.5 [1]: 6.47
- [3H]NMS equilibrium binding (%) [2]: 100%

Compound: C#CC[N@+]12CCC34c5ccccc5N5C6OCC=C7C[N@+]8(CC#C)CCC9%10c%11ccccc%11N(C%11OCC=C(C1)C(CC32)C%11C54)C9C6C7CC%108 (stereo partly drawn)
- pEC0.5 [1]: 8.36
- [3H]NMS equilibrium binding (%) [2]: 105%

Compound: C[N@@+]12CC[C@@]34c5ccccc5N5/C=C6/[C@H]7C[C@H]8[C@@]9(CC[N@@+]8(C)C/C7=C/CO)c7ccccc7N(/C=C(/[C@@H](C[C@@H]31)/C(=C\CO)C2)[C@H]54)[C@@H]69
- pEC0.5 [1]: 7.02
- [3H]NMS equilibrium binding (%) [2]: 104%

Compound: C=CC[N+]12CC[C@@]34c5ccccc5N5[C@@H]6OCC=C7C[N+]8(CC=C)CC[C@]9%10c%11ccccc%11N([C@@H]%11OCC=C(C1)[C@H](C[C@@H]32)[C@@H]%11[C@H]54)[C@H]9[C@H]6[C@H]7C[C@@H]%108 (stereo partly drawn)
- pEC0.5 [1]: 7.95
- [3H]NMS equilibrium binding (%) [2]: 109%

Compound: C=CC[N+]12CC[C@]34c5cc(OC)c(OC)cc5N5C3[C@@H]3[C@@H](OCC=C(C1)[C@@H]3C[C@@H]42)N1c2cc(OC)c(OC)cc2[C@@]23CC[N+]4(CC=C)CC6=CCO[C@@H]5[C@@H](C12)[C@H]6C[C@@H]34 (stereo partly drawn)
- pEC0.5 [1]: 6.69

Compound: C/C=C/C[N@+]12CCC34c5ccccc5N5C6OCC=C7C[N@+]8(C/C=C/C)CCC9%10c%11ccccc%11N(C%11OCC=C(C1)C(CC32)C%11C54)C9C6C7CC%108 (stereo partly drawn)
- pEC0.5 [1]: 7.14
- [3H]NMS equilibrium binding (%) [2]: 100%

Compound: C=CC[N+]12CC[C@@]34c5ccccc5N5/C=C6\C7N(c8ccccc8[C@@]78CC[N+]7(CC=C)C/C(=C/CO)[C@@H]6C[C@@H]87)[C@@H]6OCC=C(C1)[C@H](C[C@@H]32)C6C54 (stereo partly drawn)
- pEC0.5 [1]: 8.57
- [3H]NMS equilibrium binding (%) [2]: 119%

Compound: FC(F)(F)c1ccc(C[N+]23CC[C@@]45c6ccccc6N6[C@@H]7OCC=C8C[N+]9(Cc%10ccc(C(F)(F)F)cc%10)CC[C@]%10%11c%12ccccc%12N([C@@H]%12OCC=C(C2)[C@H](C[C@@H]43)[C@@H]%12[C@H]65)[C@H]%10[C@H]7[C@H]8C[C@@H]%119)cc1 (stereo partly drawn)
- pEC0.5 [1]: 5.76
- [3H]NMS equilibrium binding (%) [2]: 87%

Compound: C[N+]12CC[C@@]34c5ccccc5N5[C@@H]6OCC=C7C[N+]8(C)CC[C@]9%10c%11ccccc%11N([C@@H]%11OCC=C(C1)[C@H](C[C@@H]32)[C@@H]%11[C@H]54)[C@H]9[C@H]6[C@H]7C[C@@H]%108 (stereo partly drawn)
- pEC0.5 [1]: 8.09
- [3H]NMS equilibrium binding (%) [2]: 115%

Compound: C[N+]12CC[C@@]34c5ccccc5N5[C@@H]6OCC[C@@H]7C[N+]8(C)CC[C@]9%10c%11ccccc%11N([C@@H]%11OCC[C@H](C1)[C@H](C[C@@H]32)C%11[C@H]54)[C@H]9[C@H]6[C@H]7C[C@@H]%108 (stereo partly drawn)
- pEC0.5 [1]: 8.44
- [3H]NMS equilibrium binding (%) [2]: 104%

Compound: C1=C2CN3CC[C@]45c6ccccc6N6[C@@H]7OCC=C8CN9CC[C@]%10%11c%12ccccc%12N([C@H](OC1)[C@@H]([C@H]64)[C@H]2C[C@H]35)[C@H]%10[C@H]7[C@H]8C[C@H]9%11
- pEC0.5 [1]: 6.36
- [3H]NMS equilibrium binding (%) [2]: 95.8%

Compound: NC(=O)C[N+]12CC[C@@]34c5ccccc5N5[C@@H]6OCC=C7C[N+]8(CC(N)=O)CC[C@]9%10c%11ccccc%11N([C@@H]%11OCC=C(C1)[C@H](C[C@@H]32)[C@@H]%11[C@H]54)[C@H]9[C@H]6[C@H]7C[C@@H]%108 (stereo partly drawn)
- pEC0.5 [1]: 6.65
- [3H]NMS equilibrium binding (%) [2]: 87.8%

Compound: O=C1c2ccccc2C(=O)N1CCC[N@+]12CCC34c5ccccc5N5C6OCC=C7C[N@+]8(CCCN9C(=O)c%10ccccc%10C9=O)CCC9%10c%11ccccc%11N(C%11OCC=C(C1)C(CC32)C%11C54)C9C6C7CC%108 (stereo partly drawn)
- pEC0.5 [1]: 6.43
- [3H]NMS equilibrium binding (%) [2]: 88.4%

Compound: C1=C2C[N+]3(CC4CO4)CC[C@@]45c6ccccc6N6[C@@H]7OCC=C8C[N+]9(CC%10CO%10)CC[C@]%10%11c%12ccccc%12N([C@H](OC1)[C@H](C2C[C@@H]43)[C@H]65)[C@H]%10[C@H]7[C@H]8C[C@@H]%119 (stereo partly drawn)
- pEC0.5 [1]: 7.19
- [3H]NMS equilibrium binding (%) [2]: 110%

Compound: C1=CC([N@+]23CCC45c6ccccc6N6C7OCC=C8C[N@+]9(C%10C=CCCC%10)CCC%10%11c%12ccccc%12N(C%12OCC=C(C2)C(CC43)C%12C65)C%10C7C8CC%119)CCC1 (stereo partly drawn)
- pEC0.5 [1]: 7.7
- [3H]NMS equilibrium binding (%) [2]: 109%

Compound: COc1ccc(C[N+]23CC[C@@]45c6ccccc6N6[C@@H]7OCC=C8C[N+]9(Cc%10ccc(OC)cc%10)CC[C@]%10%11c%12ccccc%12N([C@@H]%12OCC=C(C2)[C@H](C[C@@H]43)[C@@H]%12[C@H]65)[C@H]%10[C@H]7[C@H]8C[C@@H]%119)cc1 (stereo partly drawn)
- pEC0.5 [1]: 5.95
- [3H]NMS equilibrium binding (%) [2]: 70.4%

Compound: O=C(C[N+]12CC[C@@]34c5ccccc5N5[C@@H]6OCC=C7C[N+]8(CC(=O)c9ccccc9)CC[C@]9%10c%11ccccc%11N([C@@H]%11OCC=C(C1)[C@H](C[C@@H]32)[C@@H]%11[C@H]54)[C@H]9[C@H]6[C@H]7C[C@@H]%108)c1ccccc1 (stereo partly drawn)
- pEC0.5 [1]: 5.49
- [3H]NMS equilibrium binding (%) [2]: 6.1%

Compound: C1=C2C[N@+]3(CC4CC4)CCC45c6ccccc6N6C7OCC=C8C[N@+]9(CC%10CC%10)CCC%10%11c%12ccccc%12N(C(OC1)C(C2CC43)C65)C%10C7C8CC%119 (stereo partly drawn)
- pEC0.5 [1]: 7.86
- [3H]NMS equilibrium binding (%) [2]: 110%

Compound: N#CC[N+]12CC[C@@]34c5ccccc5N5[C@@H]6OCC=C7C[N+]8(CC#N)CC[C@]9%10c%11ccccc%11N([C@@H]%11OCC=C(C1)[C@H](C[C@@H]32)C%11[C@H]54)[C@H]9[C@H]6[C@H]7C[C@@H]%108 (stereo partly drawn)
- pEC0.5 [1]: 6.69
- [3H]NMS equilibrium binding (%) [2]: 85.3%

Compound: C=CC[N+]12CC[C@@]34c5ccccc5N5[C@@H]6OCC=C7CN8CC[C@]9%10c%11ccccc%11N([C@@H]%11OCC=C(C1)[C@H](C[C@@H]32)[C@@H]%11[C@H]54)[C@H]9[C@H]6[C@H]7C[C@H]8%10 (stereo partly drawn)
- pEC0.5 [1]: 7.74
- [3H]NMS equilibrium binding (%) [2]: 81.4%

Compound: Fc1c(F)c(F)c(C[N@+]23CCC45c6ccccc6N6C7OCC=C8C[N@+]9(Cc%10c(F)c(F)c(F)c(F)c%10F)CCC%10%11c%12ccccc%12N(C%12OCC=C(C2)C(CC43)C%12C65)C%10C7C8CC%119)c(F)c1F (stereo partly drawn)
- pEC0.5 [1]: 7.27
- [3H]NMS equilibrium binding (%) [2]: 111%

Compound: OC/C=C1\C[N+]2(C3C=CCCC3)CCC34c5ccccc5N5/C=C6/C7CC8C9(CC[N+]8(C8C=CCCC8)C/C7=C/CO)c7ccccc7N(/C=C(/C1CC32)C54)C69 (stereo not drawn)
- pEC0.5 [1]: 8.07
- [3H]NMS equilibrium binding (%) [2]: 118%

Compound: C1=C2C[N@+]3(Cc4ccc5ccccc5c4)CCC45c6ccccc6N6C7OCC=C8C[N@+]9(Cc%10ccc%11ccccc%11c%10)CCC%10%11c%12ccccc%12N(C(OC1)C(C2CC43)C65)C%10C7C8CC%119 (stereo partly drawn)
- pEC0.5 [1]: 5.82
- [3H]NMS equilibrium binding (%) [2]: 89%

Compound: CC#CC[N@+]12CCC34c5ccccc5N5C6OCC=C7C[N@+]8(CC#CC)CCC9%10c%11ccccc%11N(C%11OCC=C(C1)C(CC32)C%11C54)C9C6C7CC%108 (stereo partly drawn)
- pEC0.5 [1]: 7.36
- [3H]NMS equilibrium binding (%) [2]: 103%

Compound: Brc1ccc(C[N+]23CC[C@@]45c6ccccc6N6[C@@H]7OCC=C8C[N+]9(Cc%10ccc(Br)cc%10)CC[C@]%10%11c%12ccccc%12N([C@@H]%12OCC=C(C2)[C@H](C[C@@H]43)[C@@H]%12[C@H]65)[C@H]%10[C@H]7[C@H]8C[C@@H]%119)cc1 (stereo partly drawn)
- pEC0.5 [1]: 6.29
- [3H]NMS equilibrium binding (%) [2]: 113%

Compound: C=CC[N@@+]12CC[C@@]34c5ccccc5N5/C=C6/[C@H]7C[C@H]8[C@@]9(CC[N@@+]8(CC=C)C/C7=C/CO)c7ccccc7N(/C=C(/[C@@H](C[C@@H]31)/C(=C\CO)C2)[C@H]54)[C@@H]69
- pEC0.5 [1]: 8.65
- [3H]NMS equilibrium binding (%) [2]: 116%

Compound: C[N+]12CCC34c5ccccc5N5/C=C6/C7CC8C9(CC[N+]8(C)C/C7=C/CO)c7ccccc7N(/C=C(/C(CC31)/C(=C/CO)C2)C54)C69 (stereo not drawn)
- pEC0.5 [1]: 7.87
- [3H]NMS equilibrium binding (%) [2]: 119%
